Experimental data: ChEMBL document CHEMBL4699666, “Cyclic Peptidyl Inhibitors against CAL/CFTR Interaction for Treatment of Cystic Fibrosis” (J Med Chem, 2020)
Values belong to the compound of their own block, whether it stands above or below them. The source made the active and inactive calls. No cut-off for these calls is given here. Positions of bridges follow the written chain, without caps; N, C: chain ends. Non-standard residues stand in square brackets, D forms with d. Residues, ends and D or L forms follow the SMILES beside them. 2Nal = N[C@@H](Cc1ccc2ccccc2c1)C(=O)O; Bta = N[C@@H](Cc1csc2ccccc12)C(=O)O; Pen = CC(C)(S)[C@H](N)C(=O)O; Tle = CC(C)(C)[C@H](N)C(=O)O; Pip = O=C(O)[C@@H]1CCCCN1

Tests used:
[1] = Drug uptake in human HeLa cells assessed as absolute cytosolic entry efficiency at 5 uM incubated for 2 hrs by flow cytometry; type: ADME, subcellular, Cytoplasm
[2] = tested on: Cystic fibrosis transmembrane conductance regulator (Homo sapiens), P13569 [F508del]; assay: Corrector activity at CFTR F508del mutant in human CF-HBE cells isolated from patient with F508del mutation assessed as increase in short-circuit current at 5 uM incubated for 24 hrs; type: cell-based; conditions: Epithelial cell, filed as activator
Sequence of Cystic fibrosis transmembrane conductance regulator (Homo sapiens), P13569 [F508del] (P13569 as listed by the source): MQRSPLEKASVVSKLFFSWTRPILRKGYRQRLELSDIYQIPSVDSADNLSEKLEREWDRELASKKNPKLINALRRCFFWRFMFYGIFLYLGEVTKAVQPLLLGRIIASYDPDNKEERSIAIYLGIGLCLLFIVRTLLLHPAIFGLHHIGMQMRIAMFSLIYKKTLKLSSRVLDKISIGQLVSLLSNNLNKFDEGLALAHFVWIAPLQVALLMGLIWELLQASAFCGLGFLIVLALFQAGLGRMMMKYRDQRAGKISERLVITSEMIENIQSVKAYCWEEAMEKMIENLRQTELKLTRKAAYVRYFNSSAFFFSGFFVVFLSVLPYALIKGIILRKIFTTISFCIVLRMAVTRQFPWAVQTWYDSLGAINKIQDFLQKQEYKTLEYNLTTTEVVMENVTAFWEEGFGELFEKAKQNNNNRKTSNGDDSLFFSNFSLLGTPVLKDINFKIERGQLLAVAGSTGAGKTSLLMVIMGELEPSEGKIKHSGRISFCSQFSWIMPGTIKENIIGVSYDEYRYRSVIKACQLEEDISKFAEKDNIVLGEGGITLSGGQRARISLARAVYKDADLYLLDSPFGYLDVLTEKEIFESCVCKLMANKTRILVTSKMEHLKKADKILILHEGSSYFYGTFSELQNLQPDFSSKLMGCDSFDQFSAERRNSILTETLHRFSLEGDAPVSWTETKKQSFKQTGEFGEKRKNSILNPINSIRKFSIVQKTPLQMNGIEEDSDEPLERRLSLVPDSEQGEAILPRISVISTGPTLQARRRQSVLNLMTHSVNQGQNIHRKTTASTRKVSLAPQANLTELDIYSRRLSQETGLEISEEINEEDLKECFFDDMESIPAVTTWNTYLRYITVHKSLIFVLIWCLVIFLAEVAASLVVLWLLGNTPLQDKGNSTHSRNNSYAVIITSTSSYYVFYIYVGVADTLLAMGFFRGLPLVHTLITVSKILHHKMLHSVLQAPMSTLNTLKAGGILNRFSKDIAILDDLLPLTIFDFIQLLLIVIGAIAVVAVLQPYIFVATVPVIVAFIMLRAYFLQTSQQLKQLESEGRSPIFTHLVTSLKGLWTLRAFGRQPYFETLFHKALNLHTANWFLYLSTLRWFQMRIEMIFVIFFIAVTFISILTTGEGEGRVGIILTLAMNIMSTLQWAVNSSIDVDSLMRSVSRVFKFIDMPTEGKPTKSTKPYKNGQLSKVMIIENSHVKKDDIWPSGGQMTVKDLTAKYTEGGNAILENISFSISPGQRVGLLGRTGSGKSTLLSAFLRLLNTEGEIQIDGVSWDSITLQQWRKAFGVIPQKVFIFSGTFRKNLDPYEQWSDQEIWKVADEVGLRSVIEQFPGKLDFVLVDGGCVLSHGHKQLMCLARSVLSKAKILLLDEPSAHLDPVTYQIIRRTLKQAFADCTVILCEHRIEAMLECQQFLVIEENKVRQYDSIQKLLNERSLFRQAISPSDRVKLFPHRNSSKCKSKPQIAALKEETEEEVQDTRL
Summary of the method: (§1)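 Primary bronchial epithelia from F508del/F508del donors (three donors) were grown at air/liquid interface and given corrector (5 μM VX-661) or none. After 24 h, peptide or DMSO was applied apically in Hank's solution for 1 h, then removed, and cells were kept a further 24 h. Ussing chambers used Ringer's with a low-chloride apical side. Isc changes were read after forskolin (10 μM) activation and Inh-172 inhibition; n = 5 filters.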

[3] = target: T1, Na(+)/H(+) exchange regulatory cofactor NHE-RF1 (Homo sapiens, UniProt O14745); assay: Binding affinity to NHERF1 PDZ1 domain (unknown origin) expressed in Escherichia coli BL21 incubated for 1 hr by fluorescence polarization based competition assay
T1 sequence (O14745 whole entry): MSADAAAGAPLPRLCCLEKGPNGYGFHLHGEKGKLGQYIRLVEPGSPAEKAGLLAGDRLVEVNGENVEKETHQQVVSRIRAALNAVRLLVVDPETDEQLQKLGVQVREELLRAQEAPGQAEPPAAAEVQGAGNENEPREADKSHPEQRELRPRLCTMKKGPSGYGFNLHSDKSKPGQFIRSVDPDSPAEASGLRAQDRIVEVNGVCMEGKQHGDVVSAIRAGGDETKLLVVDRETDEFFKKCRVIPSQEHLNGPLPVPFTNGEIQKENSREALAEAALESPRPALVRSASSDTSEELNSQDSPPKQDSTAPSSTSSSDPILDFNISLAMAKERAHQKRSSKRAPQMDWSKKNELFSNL
Summary of the method: (§2)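 CAL, NHERF1 and NHERF2 PDZ domains carried a C-terminal His6 tag, were expressed in E. coli BL21 (0.1 mM IPTG, 16 h at 18 °C) and purified on Ni-NTA. For direct binding, 50 nM fluorescein-labelled peptide was titrated with PDZ protein (0–2.5 μM CAL; 0–25 μM NHERF1/2) in PBS pH 7.4 with 0.01% Triton X-100 and 2 mM TCEP for 1 h at room temperature. Fluorescence polarization gave KD; n = 3.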

[4] = target: T2, Na(+)/H(+) exchange regulatory cofactor NHE-RF2 (Homo sapiens, UniProt Q15599); assay: Binding affinity to NHERF2 PDZ1 domain (unknown origin) expressed in Escherichia coli BL21 incubated for 1 hr by fluorescence polarization based competition assay; summary of the method: as §2
T2 sequence (Q15599 whole entry, the tested form may be a part): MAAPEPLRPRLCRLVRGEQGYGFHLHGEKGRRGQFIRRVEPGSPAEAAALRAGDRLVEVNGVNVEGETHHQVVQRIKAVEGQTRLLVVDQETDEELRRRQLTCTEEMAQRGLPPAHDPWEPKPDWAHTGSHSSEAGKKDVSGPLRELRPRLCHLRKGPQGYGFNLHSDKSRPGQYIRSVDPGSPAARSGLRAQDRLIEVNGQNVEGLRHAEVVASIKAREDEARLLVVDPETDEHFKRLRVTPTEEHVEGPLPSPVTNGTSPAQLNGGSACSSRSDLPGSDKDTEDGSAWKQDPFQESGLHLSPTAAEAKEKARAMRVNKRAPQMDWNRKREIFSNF

[5] = target: T2, Na(+)/H(+) exchange regulatory cofactor NHE-RF2; assay: Binding affinity to NHERF2 PDZ2 domain (unknown origin) expressed in Escherichia coli BL21 incubated for 1 hr by fluorescence polarization based competition assay
Homo sapiens [6] = organism: Homo sapiens; assay: Selectivity index, ratio of Kd for binding affinity to NHERF1 PDZ1 domain (unknown origin) expressed in Escherichia coli BL21 to Kd for binding affinity to C-terminal His6 tagged CAL PDZ domain (unknown origin) expressed in Escherichia coli BL21; summary of the method: as §2
Homo sapiens [7] = organism: Homo sapiens; assay: Selectivity index, ratio of Kd for binding affinity to NHERF2 PDZ1 domain (unknown origin) expressed in Escherichia coli BL21 to Kd for binding affinity to C-terminal His6 tagged CAL PDZ domain (unknown origin) expressed in Escherichia coli BL21; summary of the method: as §2
[8] = target: T3, Golgi-associated PDZ and coiled-coil motif-containing protein (Homo sapiens, UniProt Q9HD26); assay: Binding affinity to C-terminal His6 tagged CAL PDZ domain (unknown origin) expressed in Escherichia coli BL21 incubated for 1 hr by fluorescence polarization assay
[9] = Drug metabolism in human HCT-116 cells assessed as formation of (2S)-2-[[(2S)-2-[[(2S,3R)-2-[[(2R)-2-[[(2S)-1-[(2S)-2-[[(2S)-2-[[(2S)-2-[[(2S)-2-[[(2R)-2-[[(2R)-2-acetamido-3-sulfanyl-propanoyl]amino]-5-guanidino-pentanoyl]amino]-5-guanidino-pentanoyl]amino]-5-guanidino-pentanoyl]amino]-3-(2-naphthyl)propanoyl]amino]-3-(benzothiophen-3-yl)propanoyl]piperidine-2-carbonyl]amino]-3-methyl-3-sulfanyl-butanoyl]amino]-3-hydroxy-butanoyl]amino]-5-guanidino-pentanoyl]amino]-3,3-dimethyl-butanoic acid at 5 uM incubated for 4 to 24 hrs by MALDI-TOF-TOF mass spectrometry; type: ADME, cell-based; conditions: hct-116, 5 µM, time 4-24 hrs
Summary of the method: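 HCT116 spheroids (7,000 cells seeded on agarose, grown 12 days) were exposed to 5 μM cyclic peptide for 4 or 24 h. They were washed, gelatin-embedded and cut into 16 μm sections. Positive-ion MALDI-TOF-TOF imaging (m/z 360–1400) gave heatmaps, scaled to the most intense signal, for intact peptide and about 20 possible proteolytic fragments.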

[10] = Toxicity in human CFBE41o- cells assessed as reduction in cell viability up to 50 uM incubated for 72 hrs by MTT assay; type: cell-based
Summary of the method: (§3)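 CFBE41o-, HCT116 or H358 cells were seeded at 5 × 10^3 per well and the next day exposed for 72 h at 37 °C to serial dilutions of peptide in DPBS at constant 0.5% DMSO. MTT was added for 4 h, formazan was solubilized with SDS-HCl overnight and absorbance read at 565 nm. Viability was expressed relative to 0.5% DMSO controls (100%); n = 3.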

HCT-116 = assay: Toxicity in human HCT-116 cells assessed as reduction in cell viability up to 50 uM incubated for 72 hrs by MTT assay; type: cell-based; conditions: hct-116, 72 h; summary of the method: as §3
NCI-H358 = assay: Toxicity in human NCI-H358 cells assessed as reduction in cell viability up to 50 uM incubated for 72 hrs by MTT assay; type: cell-based; conditions: nci-h358, 72 h; summary of the method: as §3
Epithelial cell = assay: Inhibition of CAL and CFTR F508del mutant interaction in human CF-HBE cells isolated from patient with F508del mutation assessed as increase in short-circuit current incubated for 24 hrs in presence of 5 uM VX-661 by relative to VX-661 alone; type: cell-based; summary of the method: as §1
[11] = target: T3, Golgi-associated PDZ and coiled-coil motif-containing protein; assay: Binding affinity to C-terminal His6 tagged CAL PDZ domain (unknown origin) expressed in Escherichia coli BL21 incubated for 1 hr using FAM-22 probe by fluorescence polarization based competition assay
[12] = Drug uptake in human HeLa cells at 5 uM incubated for 2 hrs by flow cytometry relative to CPP9; type: ADME, cell-based
Summary of the method: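 Naphthofluorescein-labelled cyclic peptides (5 μM final, 0.5% DMSO, in DMEM with 10% FBS) were applied to HeLa cells, seeded the day before at 15 × 10^4 per well, for 2 h at 37 °C. Cells were washed with cold DPBS, trypsinized and analysed by flow cytometry. Mean fluorescence was expressed as % of CPP9; n = 3.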

[13] = Half life in 25% human serum at 100 uM incubated for 24 hrs at 37 degC by HPLC analysis; type: ADME, cell-free
Summary of the method: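 Human serum diluted 1:4 in DPBS was pre-warmed to 37 °C, and peptide (100 μM final) was incubated in it at 37 °C. At each time point, aliquots were deproteinized with 15% TCA in MeOH plus MeCN for 24 h at 4 °C and centrifuged. Supernatants were analysed by reversed-phase HPLC, reading at 214 nm, for intact peptide remaining.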

Structure (SMILES): N=C(N)NCCC[C@@H]1NC(=O)[C@H](Cc2ccc3ccccc3c2)NC(=O)[C@@H](Cc2ccccc2)NC(=O)[C@H](CCC(N)=O)NC(=O)[C@@H](CCCNC(=N)N)NC(=O)[C@H](CCCNC(=N)N)NC(=O)[C@@H](CCCNC(=N)N)NC1=O (cyclo([2Nal]R[dR]R[dR]Q[dF]))
Drug uptake [1]: 62%

Structure (SMILES): C[C@@H](O)[C@H](NC(=O)[C@@H](NC(=O)[C@@H](NC(=O)[C@H](Cc1csc2ccccc12)NC(=O)[C@H](Cc1ccc2ccccc2c1)NC(=O)[C@H](CCCNC(=N)N)NC(=O)[C@H](CCCNC(=N)N)NC(=O)[C@@H](CCCNC(=N)N)NC(=O)[C@H](CS)NC(=O)COCCOCCNC(=O)c1ccc2c(c1)C(=O)OC21c2ccc(O)cc2Oc2cc(O)ccc21)C(C)(C)S)C(C)(C)C)C(=O)N[C@@H](CCCNC(=N)N)C(=O)N[C@H](C(=O)O)C(C)(C)C
Kd [3]: 330 nM
Kd [4]: 560 nM
Kd [5]: 2820 nM
Ratio (Homo sapiens [6]): 6.7
Ratio (Homo sapiens [7]): 11.4
Kd [8]: 49 nM

Structure (SMILES): CC(=O)N[C@@H](CS)C(=O)N[C@H](CCCNC(=N)N)C(=O)N[C@@H](CCCNC(=N)N)C(=O)N[C@@H](CCCNC(=N)N)C(=O)N[C@@H](Cc1ccc2ccccc2c1)C(=O)N[C@@H](Cc1csc2ccccc12)C(=O)N1CCCC[C@H]1C(=O)N[C@H](C(=O)N[C@H](C(=O)N[C@@H](CCCNC(=N)N)C(=O)N[C@H](C(=O)O)C(C)(C)C)[C@@H](C)O)C(C)(C)S (Ac-C[dR]RR[2Nal][Bta][Pip][Pen]TR[Tle]-OH)
IC50 [11]: 20 nM
Drug uptake [12]: 61%
half-life at 100 µM [13]: > 24 h

Second part, led by results:

Activity [2]: Active
Structure (SMILES): CC(C)(CO)c1cc2cc(NC(=O)C3(c4ccc5c(c4)OC(F)(F)O5)CC3)c(F)cc2n1C[C@@H](O)CO

Drug metabolism [9]: Metabolite_Detected
Structure (SMILES): CC(=O)N[C@H]1CSSC(C)(C)[C@@H](C(=O)N[C@H](C(=O)N[C@@H](CCCNC(=N)N)C(=O)N[C@H](C(=O)O)C(C)(C)C)[C@@H](C)O)NC(=O)[C@@H]2CCCCN2C(=O)[C@H](Cc2csc3ccccc23)NC(=O)[C@H](Cc2ccc3ccccc3c2)NC(=O)[C@H](CCCNC(=N)N)NC(=O)[C@H](CCCNC(=N)N)NC(=O)[C@@H](CCCNC(=N)N)NC1=O (Ac-C[dR]RR[2Nal][Bta][Pip][Pen]TR[Tle]-OH; disulfide 1-8)
Activity [10]: Non-Toxic
Activity (HCT-116): Non-Toxic
Activity (NCI-H358): Non-Toxic
conc. at maximal effect (Epithelial cell): 100 nM
inhibition (Epithelial cell): Dose-dependent effect
